Measured values from paper PMC4264455 (British Journal of Cancer, 2014).
Entries after “also recorded” stand apart in the source; their conditions may differ.

Experiments:
[1] = test system: QTc intervals; assay: ECG analysis; assay type: in vivo, human
How it was run: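 After dose level 1, patients with QTc ⩾460 ms at baseline, congenital long QT or QT-affecting medication were excluded. 12-lead ECGs were taken immediately before and after each infusion on days 1, 4, 8 and 11 of cycle 1, with a confirmatory ECG within 48 h of any abnormality. QT was machine-recorded with Bazett correction. At 27.0 mg m−2, 24-h ambulatory ECG started immediately after the cycle 1 infusion. An independent cardiologist reviewed all tracings.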

[2] = test system: CDK6; settings: ref Squires et al, 2009; cited from earlier work
[3] = test system: advanced solid malignancies or non-Hodgkin's lymphoma; assay: Anti-tumour activity; assay type: in vivo, human
How it was run: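 Test compound given as a 1-h IV infusion on days 1, 4, 8 and 11 every 3 weeks, at 14.4–32.4 mg m−2. Radiological assessment was done after every two cycles. Response was graded by RECIST version 1.1. Treatment continued until progression, unacceptable toxicity or consent withdrawal.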

[4] = Pharmacokinetic analysis of plasma AT7519 after first 1-h intravenous infusion; assay type: in vivo, human
[5] = test system: markers of CDK activity in tumour biopsies; assay: Pharmacodynamic analysis of tumour biopsies; assay type: in vivo, human; settings: three patients at RP2D, pre-dose vs 24 h after end of infusion
How it was run: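 Tumour biopsies were taken at 27.0 mg m−2, before dosing and 24 h after the end of a 1-h IV infusion. Samples were immunostained for PCNA, phospho-NPM and Ki67. Read-out was the estimated percentage of positively stained tumour cells.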

[6] = test system: CDK4; settings: ref Squires et al, 2009; cited from earlier work
[7] = test system: patients with refractory solid tumors; settings: ref Mahadevan et al, 2011, cited from earlier work
[8] = test system: human cancer cell lines; settings: in vitro studies; ref Squires et al, 2010; cited from earlier work
[9] = test system: patients with advanced refractory solid tumours or non-Hodgkin's lymphoma; assay: Phase I dose escalation: safety, tolerability, DLT and adverse events; assay type: in vivo, human
[10] = 19 patients evaluable for efficacy
[11] = 1-h intravenous infusion, day 1 cycle 1, 29 patients
[12] = five consecutive days every 3 weeks
[13] = 1-h intravenous infusion on days 1, 4, 8 and 11 every 3 weeks

## O=C(NC1CCNCC1)c1n[nH]cc1NC(=O)c1c(Cl)cccc1Cl [AT7519, N-(4-piperidinyl)-4-(2,6-dichlorobenzoylamino)-1H-pyrazole-3-carboxamide]
[1]; among the 24 patients with baseline QTc ⩽450 ms
  patients with transient QTc increases: 10 patients
[1]; serial ECGs, 24-h ambulatory ECG in five patients at the RP2D level
  QTc prolongation: no clinically significant QTc prolongations
[2]
  IC50: 170 nM
[3]; [10]
  complete or partial response: no complete or partial response; also recorded: no partial response
  patients with progressive disease as best response: nine
[3]; one patient with metastatic rectal cancer, 10 cycles
  duration of durable stable disease in one patient: 11.1 months
[3]; ten patients with stable disease
  median duration of stable disease: 3.3 months
[4]; [11]
  plasma clearance: 0.28±0.26 l min^−1 m^−2
  volume of distribution: 289±218 l m^−2
[4]; 14.4 to 32.4 mg m^−2
  dose dependence of Cmax and plasma exposures: apparent dose proportional increase; also recorded: linear pharmacokinetics
[4]; human, plasma, intravenous, 27 mg
  Cmax: 591 ± 358 ng/mL
[4]; human, plasma, iv
  half-life: 13.1 ± 4 h
[5]
  changes in proliferating cell nuclear antigen, pNPM and Ki67: no consistent changes
[6]
  IC50: 100 nM
[7]; [12]
  dose at which one patient death from QTc prolongation was reported: 34 mg m^−2 per day
  minimal effective biological dose: 28.8 mg m^−2 per day
[7]; × 5 days
  dose at which dose-limiting toxicity (DLT) was initially seen: 14.4 mg m^−2 per day
[8]
  concentrations at which anti-cancer activities were observed: above 100 ng ml^−1
[9]; 14.4 mg m^−2 (n=5)
  ALP elevation: No. of patients with AEs of any grade: 3 No. of patients
  AST elevation: No. of patients with AEs of any grade: 2 No. of patients
  Anaemia: No. of patients with AEs of any grade: 5 No. of patients
  Anorexia: No. of patients with AEs of any grade: 0 No. of patients
  Creatinine elevation: No. of patients with AEs of any grade: 1 No. of patients
  Diarrhoea: No. of patients with AEs of any grade: 0 No. of patients
  Fatigue: No. of patients with AEs of any grade: 0 No. of patients
  Hyperglycaemia (random): No. of patients with AEs of any grade: 0 No. of patients
  Infection without neutropenia: No. of patients with AEs of any grade: 0 No. of patients
  Lymphopenia: No. of patients with AEs of any grade: 4 No. of patients
  Mucositis: No. of patients with AEs of any grade: 0 No. of patients
  Nausea: No. of patients with AEs of any grade: 1 No. of patients
  Neutropenia: No. of patients with AEs of any grade: 0 No. of patients
  Thrombocytopenia: No. of patients with AEs of any grade: 0 No. of patients
  Vomiting: No. of patients with AEs of any grade: 1 No. of patients
[9]; 21.6 mg m^−2 (n=7)
  ALP elevation: No. of patients with AEs of any grade: 5 No. of patients
  AST elevation: No. of patients with AEs of any grade: 2 No. of patients
  Anaemia: No. of patients with AEs of any grade: 6 No. of patients
  Anorexia: No. of patients with AEs of any grade: 1 No. of patients
  Creatinine elevation: No. of patients with AEs of any grade: 1 No. of patients
  Diarrhoea: No. of patients with AEs of any grade: 2 No. of patients
  Fatigue: No. of patients with AEs of any grade: 4 No. of patients
  Hyperglycaemia (random): No. of patients with AEs of any grade: 1 No. of patients
  Infection without neutropenia: No. of patients with AEs of any grade: 1 No. of patients
  Lymphopenia: No. of patients with AEs of any grade: 5 No. of patients
  Mucositis: No. of patients with AEs of any grade: 3 No. of patients
  Nausea: No. of patients with AEs of any grade: 2 No. of patients
  Neutropenia: No. of patients with AEs of any grade: 0 No. of patients
  Thrombocytopenia: No. of patients with AEs of any grade: 1 No. of patients
  Vomiting: No. of patients with AEs of any grade: 1 No. of patients
[9]; 27.0 mg m^−2 (n=15)
  ALP elevation: No. of patients with AEs of any grade: 7 No. of patients
  AST elevation: No. of patients with AEs of any grade: 9 No. of patients
  Anaemia: No. of patients with AEs of any grade: 12 No. of patients
  Anorexia: No. of patients with AEs of any grade: 2 No. of patients
  Creatinine elevation: No. of patients with AEs of any grade: 1 No. of patients
  Diarrhoea: No. of patients with AEs of any grade: 3 No. of patients
  Fatigue: No. of patients with AEs of any grade: 10 No. of patients
  Hyperglycaemia (random): No. of patients with AEs of any grade: 9 No. of patients
  Infection without neutropenia: No. of patients with AEs of any grade: 3 No. of patients
  Lymphopenia: No. of patients with AEs of any grade: 13 No. of patients
  Mucositis: No. of patients with AEs of any grade: 11 No. of patients
  Nausea: No. of patients with AEs of any grade: 6 No. of patients
  Neutropenia: No. of patients with AEs of any grade: 4 No. of patients
  Thrombocytopenia: No. of patients with AEs of any grade: 6 No. of patients
  Vomiting: No. of patients with AEs of any grade: 4 No. of patients
[9]; 32.4 mg m^−2 (n=5)
  ALP elevation: No. of patients with AEs of any grade: 5 No. of patients
  AST elevation: No. of patients with AEs of any grade: 3 No. of patients
  Anaemia: No. of patients with AEs of any grade: 5 No. of patients
  Anorexia: No. of patients with AEs of any grade: 1 No. of patients
  Creatinine elevation: No. of patients with AEs of any grade: 2 No. of patients
  Diarrhoea: No. of patients with AEs of any grade: 0 No. of patients
  Fatigue: No. of patients with AEs of any grade: 3 No. of patients
  Hyperglycaemia (random): No. of patients with AEs of any grade: 2 No. of patients
  Infection without neutropenia: No. of patients with AEs of any grade: 2 No. of patients
  Lymphopenia: No. of patients with AEs of any grade: 5 No. of patients
  Mucositis: No. of patients with AEs of any grade: 3 No. of patients
  Nausea: No. of patients with AEs of any grade: 4 No. of patients
  Neutropenia: No. of patients with AEs of any grade: 1 No. of patients
  Thrombocytopenia: No. of patients with AEs of any grade: 2 No. of patients
  Vomiting: No. of patients with AEs of any grade: 5 No. of patients
[9]; [13]
  maximum tolerated dose: 32.4 mg m^−2
  recommended phase II dose (RP2D): 27.0 mg m^−2
[9]; all dose levels (N=32)
  ALP elevation: Any grade AE No. of patients (%): 20 (62.5) No. of patients (%)
  ALP elevation: Grade 3/4 AE No. of patients (%): 5 (15.6) No. of patients (%)
  AST elevation: Any grade AE No. of patients (%): 16 (50.0) No. of patients (%)
  AST elevation: Grade 3/4 AE No. of patients (%): 3 (9.4) No. of patients (%)
  Anaemia: Any grade AE No. of patients (%): 28 (87.5) No. of patients (%)
  Anaemia: Grade 3/4 AE No. of patients (%): 1 (3.1) No. of patients (%)
  Anorexia: Any grade AE No. of patients (%): 4 (12.5) No. of patients (%)
  Anorexia: Grade 3/4 AE No. of patients (%): 0 No. of patients (%)
  Creatinine elevation: Any grade AE No. of patients (%): 5 (15.6) No. of patients (%)
  Creatinine elevation: Grade 3/4 AE No. of patients (%): 1 (3.1) No. of patients (%)
  Diarrhoea: Any grade AE No. of patients (%): 5 (15.6) No. of patients (%)
  Diarrhoea: Grade 3/4 AE No. of patients (%): 0 No. of patients (%)
  Fatigue: Any grade AE No. of patients (%): 17 (53.1) No. of patients (%)
  Fatigue: Grade 3/4 AE No. of patients (%): 3 (9.4) No. of patients (%)
  Hyperglycaemia (random): Any grade AE No. of patients (%): 12 (37.5) No. of patients (%)
  Hyperglycaemia (random): Grade 3/4 AE No. of patients (%): 2 (6.3) No. of patients (%)
  Infection without neutropenia: Any grade AE No. of patients (%): 6 (18.8) No. of patients (%)
  Infection without neutropenia: Grade 3/4 AE No. of patients (%): 1 (3.1) No. of patients (%)
  Lymphopenia: Any grade AE No. of patients (%): 27 (84.4) No. of patients (%)
  Lymphopenia: Grade 3/4 AE No. of patients (%): 12 (37.5) No. of patients (%)
  Mucositis: Any grade AE No. of patients (%): 17 (53.1) No. of patients (%)
  Mucositis: Grade 3/4 AE No. of patients (%): 3 (9.4) No. of patients (%)
  Nausea: Grade 3/4 AE No. of patients (%): 0 No. of patients (%)
  Neutropenia: Any grade AE No. of patients (%): 5 (15.6) No. of patients (%)
  Neutropenia: Grade 3/4 AE No. of patients (%): 1 (3.1) No. of patients (%)
  Thrombocytopenia: Any grade AE No. of patients (%): 9 (28.1) No. of patients (%)
  Thrombocytopenia: Grade 3/4 AE No. of patients (%): 0 No. of patients (%)
  Vomiting: Any grade AE No. of patients (%): 11 (34.4) No. of patients (%)
  Vomiting: Grade 3/4 AE No. of patients (%): 0 No. of patients (%)
[9]; any grade, all dose levels
  patients with anaemia: 87.5%
  patients with fatigue: 53.1%
  patients with lymphopenia: 84.4%
  patients with mucositis: 53.1%
  patients with nausea: 31.7%
  patients with vomiting: 34.4%
[9]; dose level 14.4 mg m^−2, 5 patients treated, days 1, 4, 8, 11 every 3 weeks
  No. of patients with DLT: No DLTs and none
[9]; grade 3, all dose levels
  patients experienced grade 3 fatigue and mucositis: < 10%
[9]; grade 3 or 4, all dose levels
  grade 3 or 4 elevation of alkaline phosphatase: 15.6%
  grade 3 or 4 elevation of aspartate transaminase: 9.4%
  patients developing grade 3 or 4 lymphopenia: 37.5%
  patients with grade 3 or 4 fatigue and mucositis: 9%
